These results are taken from ChEMBL document CHEMBL1152208, “The discovery of biaryl carboxamides as novel small molecule agonists of the motilin receptor” (Bioorg Med Chem Lett, 2008).

pEC50: −log10 of the molar value.

The target in series [1] is Motilin receptor (Homo sapiens, UniProt O43193). Nature of the series: Agonist activity at human recombinant motilin receptor expressed in HEK293 cells by FLIPR assay. The format is functional, cell-based. Summed up: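 HEK293 cells stably expressing human motilin receptor, seeded on poly-lysine plates 24 h before assay. Loaded with Fluo-4-AM (final) and 1 mM probenecid (final) in HEPES-buffered saline with 0.1% BSA for 1 h at 25 °C, washed, rested 20 min at 25 °C. Fluorescence change followed for 2 min after compound addition. Peak change over baseline was fitted with a 4-parameter logistic to give pEC50. Mean of at least three independent experiments (n = 2 for some).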
Chain of Motilin receptor (O43193 whole entry): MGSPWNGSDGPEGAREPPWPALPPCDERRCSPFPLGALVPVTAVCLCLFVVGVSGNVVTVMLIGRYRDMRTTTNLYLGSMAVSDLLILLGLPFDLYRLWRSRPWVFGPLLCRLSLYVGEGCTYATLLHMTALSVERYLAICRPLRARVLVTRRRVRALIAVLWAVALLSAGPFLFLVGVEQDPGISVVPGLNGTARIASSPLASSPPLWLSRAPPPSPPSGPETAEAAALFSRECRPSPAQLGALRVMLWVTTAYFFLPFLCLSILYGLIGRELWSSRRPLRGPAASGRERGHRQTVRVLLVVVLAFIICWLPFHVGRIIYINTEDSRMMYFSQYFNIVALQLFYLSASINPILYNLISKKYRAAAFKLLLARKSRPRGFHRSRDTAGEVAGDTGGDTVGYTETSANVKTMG

The test system of series [2] is Liver microsomes. Nature of the series: Intrinsic clearance in human liver microsome. The format is ADME. A general note: Microsomes from liver hold many membrane-bound enzymes, among them those of drug oxidation.
In series [3] the test system is Liver microsomes. Nature of the series: Intrinsic clearance in rat liver microsome. The format is ADME.

Regarding `COc1cccc(CCN(Cc2ccccc2-c2ccc(CN3CCNCC3)cc2)C(=O)COc2ccccc2)c1`, the pEC50 in series [1] is 6.60.

For `C[C@@H]1CN(Cc2ccc(-c3cccnc3C(=O)N3CCC(Nc4ccc(C(N)=O)cc4)CC3)cc2)C[C@H](C)N1`, the pEC50 in series [1] is 5.60.

Turning to `COc1ccc(NC2CCN(C(=O)c3ncccc3-c3ccc(CN4C[C@@H](C)N[C@@H](C)C4)cc3)CC2)cc1`, the pEC50 in series [1] is 6.00.

For `C[C@@H]1CN(Cc2ccc(-c3cccnc3C(=O)N3CCC(Nc4cccc(F)c4)CC3)cc2)C[C@H](C)N1`, in series [1], the negative-log EC50 (pEC50) is 8.20. The CL was 4.4 mL/min/g in series [2] and 6.5 mL/min/g in series [3].

As for `Cc1ccc(S(=O)(=O)NCC(=O)N(C)Cc2ccccc2-c2ccc(CN3C[C@@H](C)N[C@@H](C)C3)cc2)cc1`, the negative-log EC50 (pEC50) in series [1] was 7.70.

`C[C@@H]1CN(Cc2ccc(-c3cccnc3C(=O)N3CCC(Nc4cccc(F)c4)CC3)cc2F)C[C@H](C)N1`: in series [1], the negative logarithm of the EC50 (pEC50) was 8.00. Moreover, the CL in series [2] was 9.4 mL/min/g; in series [3], 12 mL/min/g.

Regarding `COc1cc(-c2cccnc2C(=O)N2CCC(Nc3ccc(F)cc3)CC2)ccc1CN1C[C@@H](C)N[C@@H](C)C1`, the negative-log EC50 (pEC50) in series [1] is 8.30. The CL is 5.3 mL/min/g in series [2] and 5.9 mL/min/g in series [3].

For the compound `COCCCN(Cc1ccccc1-c1ccc(CN2CCNCC2)cc1)C(=O)COc1ccccc1`, in series [1], the pEC50 is 6.40.

As to `C[C@@H]1CN(Cc2ccc(-c3ccccc3CN(C)C(=O)CSc3ccccc3)cc2)C[C@H](C)N1`, the pEC50 in series [1] is 8.50.

For `C[C@@H]1CN(Cc2ccc(-c3cccnc3C(=O)N3CCC(Nc4ccc(F)c(F)c4)CC3)cc2)C[C@H](C)N1`, the negative-log EC50 (pEC50) in series [1] is 8.70. Further, the CL was found to be 7 mL/min/g in series [2] and 5.9 mL/min/g in series [3].

In the case of `C[C@@H]1CN(Cc2ccc(-c3ccccc3CN(C)C(=O)Cc3ccc(F)cc3)cc2)C[C@H](C)N1`, in series [1], the negative logarithm of the EC50 (pEC50) is 7.30.

In the case of `C[C@@H]1CN(Cc2ccc(-c3cccnc3C(=O)N3CCC(Nc4ccc(C#N)cc4)CC3)cc2)C[C@H](C)N1`, the pEC50 in series [1] is 6.20.

On to `C[C@@H]1CN(Cc2ccc(-c3cccnc3C(=O)N3CCC(Nc4cccc(C#N)c4)CC3)cc2)C[C@H](C)N1`, for which the pEC50 in series [1] was 7.70. Moreover, the figures for the CL in series [2] and in series [3] were 3.5 mL/min/g and 4.6 mL/min/g, respectively.

As to `C[C@@H]1CN(Cc2ccc(-c3ccccc3C(=O)N3CCC(NC(=O)c4ccc(F)cc4)CC3)cc2)C[C@H](C)N1`, in series [1], the pEC50 is less than 5.00.

`C[C@@H]1CN(Cc2ccc(-c3ccccc3C(=O)N3CCC(Nc4ccc(F)cc4)CC3)nc2)C[C@H](C)N1`: in series [1], the negative logarithm of the EC50 (pEC50) was less than 5.00.

`C[C@@H]1CN(Cc2cnc(-c3ccccc3C(=O)N3CCC(Nc4ccc(F)cc4)CC3)s2)C[C@H](C)N1`: the pEC50 in series [1] is 6.40.

As to `C[C@@H]1CN(Cc2ccc(-c3cccnc3C(=O)N3CCC(Nc4ccccc4C#N)CC3)cc2)C[C@H](C)N1`, the pEC50 in series [1] was 6.10.

As for `CC(C)CCC(=O)N(C)Cc1ccccc1-c1ccc(CN2C[C@@H](C)N[C@@H](C)C2)cc1`, in series [1], the pEC50 is 6.60.

With `C[C@@H]1CN(Cc2ccc(-c3ccccc3C(=O)N3CCC(Oc4ccc(F)cc4)CC3)cc2)C[C@H](C)N1`, the negative logarithm of the EC50 (pEC50) in series [1] was 7.20.

On to `C[C@@H]1CN(Cc2ccc(-c3cccnc3C(=O)N3CCC(Nc4ccc(F)cc4)CC3)cc2F)C[C@H](C)N1`, for which the pEC50 in series [1] was 8.40. The CL in series [2] turned out to be 5.5 mL/min/g; in series [3], 6.5 mL/min/g.

Turning to `C[C@@H]1CN(Cc2ccc(N3CCCC3C(=O)N3CCC(Nc4cccc(F)c4)CC3)cc2)C[C@H](C)N1` (stereo not given in full), the pEC50 in series [1] was 5.60.

Regarding `C[C@@H]1CN(Cc2ccc(-c3cccnc3C(=O)N3CCC(Nc4ccccc4F)CC3)cc2)C[C@H](C)N1`, the pEC50 in series [1] is 7.30.

With `C[C@@H]1CN(Cc2ccc(-c3ccccc3C(=O)N3CCC(Nc4ccc(F)cc4)CC3)cc2)C[C@H](C)N1`, the pEC50 in series [1] is 8.60.

By pEC50 is commonly meant the negative decadic logarithm of the EC50, by convention in mol/L.
